Measured values: ChEMBL document CHEMBL1629612, “Characterization and sequence analysis of extended-spectrum-{beta}-lactamase-encoding genes from Escherichia coli, Klebsiella pneumoniae, and Proteus mirabilis isolates collected during tigecycline phase 3 clinical trials” (2009)
Converted amounts (≈) assume the structure as drawn.

Columns and labels:
Type in all cases: functional
Escherichia coli [1] = experiment: Antimicrobial activity against Escherichia coli expressing beta-lactamase AmpC and extended-spectrum beta-lactamase by Etest
Summary of the method: (§1)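 Clinical isolates from tigecycline phase 3 trials were received as frozen primary cultures. Serial isolates from one patient were riboprinted, and only the first of identical strains was kept. β-Lactamase genes were assigned by PCR. ESBL confirmation used Etest ESBL strips carrying ceftazidime or cefotaxime, alone and combined with clavulanic acid, following the strip maker's instructions.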

Escherichia coli [2] = experiment: Antimicrobial activity against Escherichia coli expressing beta-lactamase AmpC by Etest; summary of the method: as §1
Klebsiella pneumoniae [3] = experiment: Antimicrobial activity against Klebsiella pneumoniae expressing beta-lactamase CTX by Etest based on multiple determinants
Summary of the method: (§2)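 Clinical isolates from tigecycline phase 3 trials were received as frozen primary cultures. Repeat isolates from one patient were riboprinted, and only the first of identical strains was kept. β-lactamase genes were assigned by PCR against control strains, plus isoelectric focusing. ESBL confirmation used Etest ESBL strips carrying ceftazidime or cefotaxime with clavulanic acid, read per the manufacturer's instructions.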

Escherichia coli [4] = experiment: Antimicrobial activity against Escherichia coli expressing beta-lactamase CTX and SHV by Etest; summary of the method: as §1
Escherichia coli [5] = experiment: Antimicrobial activity against Escherichia coli expressing beta-lactamase CTX by Etest based on multiple determinants; summary of the method: as §1
Escherichia coli [6] = experiment: Antimicrobial activity against Escherichia coli extended-spectrum beta-lactamase producing isolate by Etest; summary of the method: as §1
Klebsiella pneumoniae [7] = experiment: Antimicrobial activity against Klebsiella pneumoniae extended-spectrum beta-lactamase producing isolate by Etest; summary of the method: as §2
Proteus mirabilis [8] = experiment: Antimicrobial activity against Proteus mirabilis extended-spectrum beta-lactamase producing isolate by Etest; summary of the method: as §2
Escherichia coli [9] = experiment: Antimicrobial activity against Escherichia coli expressing beta-lactamase CTX by Etest based on single determinant; summary of the method: as §1
Klebsiella pneumoniae [10] = experiment: Antimicrobial activity against Klebsiella pneumoniae expressing beta-lactamase SHV by Etest based on single determinant; summary of the method: as §2
Klebsiella pneumoniae [11] = experiment: Antimicrobial activity against Klebsiella pneumoniae expressing beta-lactamase SHV by Etest based on multiple determinants; summary of the method: as §2
Klebsiella pneumoniae [12] = experiment: Antimicrobial activity against Klebsiella pneumoniae expressing beta-lactamase CTX by Etest based on single determinant; summary of the method: as §2
Klebsiella pneumoniae [13] = experiment: Antimicrobial activity against Klebsiella pneumoniae expressing beta-lactamase SHV and CTX by Etest; summary of the method: as §2
Klebsiella pneumoniae [14] = experiment: Antimicrobial activity against Klebsiella pneumoniae expressing extended-spectrum beta-lactamase and beta-lactamase AmpC by Etest; summary of the method: as §1
Klebsiella pneumoniae [15] = experiment: Antimicrobial activity against Klebsiella pneumoniae expressing beta-lactamase DHA by Etest; summary of the method: as §1
Proteus mirabilis [16] = experiment: Antimicrobial activity against Proteus mirabilis expressing extended-spectrum beta-lactamase by Etest based on single determinant; summary of the method: as §2
Proteus mirabilis [17] = experiment: Antimicrobial activity against Proteus mirabilis expressing extended-spectrum beta-lactamase by Etest based on multiple determinants; summary of the method: as §2
Proteus mirabilis [18] = experiment: Antimicrobial activity against Proteus mirabilis expressing beta-lactamase AmpC by Etest; summary of the method: as §2
Escherichia coli [19] = experiment: Antimicrobial activity against Escherichia coli expressing beta-lactamase SHV by Etest; summary of the method: as §1

## C[C@@H](O)[C@H]1C(=O)N2C(C(=O)O)=C(SCCNC=N)C[C@H]12 [IMIPENEM ANHYDROUS]
Escherichia coli [1]
  MIC50: 0.25 µg/mL (≈ 0.835 µM)
  MIC90: 0.5 µg/mL (≈ 1.67 µM)
Escherichia coli [2]
  MIC: 0.12 µg/mL (≈ 0.401 µM)
Klebsiella pneumoniae [3]
  MIC50: 0.25 µg/mL (≈ 0.835 µM)
  MIC90: 0.5 µg/mL (≈ 1.67 µM)
Escherichia coli [4]
  MIC50: ≤ 0.12 µg/mL
  MIC90: 0.25 µg/mL (≈ 0.835 µM)
Escherichia coli [5]
  MIC50: ≤ 0.12 µg/mL
  MIC90: 0.25 µg/mL (≈ 0.835 µM)
Escherichia coli [6]
  MIC50: ≤ 0.12 µg/mL
  MIC90: 0.25 µg/mL (≈ 0.835 µM)
Klebsiella pneumoniae [7]
  MIC50: 0.25 µg/mL (≈ 0.835 µM)
  MIC90: 1 µg/mL (≈ 3.34 µM)
Proteus mirabilis [8]
  MIC50: 2 µg/mL (≈ 6.68 µM)
  MIC90: 4 µg/mL (≈ 13.4 µM)
Escherichia coli [9]
  MIC50: ≤ 0.12 µg/mL
  MIC90: 0.25 µg/mL (≈ 0.835 µM)
Klebsiella pneumoniae [10]
  MIC50: 0.25 µg/mL (≈ 0.835 µM)
  MIC90: 1 µg/mL (≈ 3.34 µM)
Klebsiella pneumoniae [11]
  MIC: 0.12 µg/mL (≈ 0.401 µM)
Klebsiella pneumoniae [12]
  MIC50: 0.25 µg/mL (≈ 0.835 µM)
  MIC90: 0.5 µg/mL (≈ 1.67 µM)
Klebsiella pneumoniae [13]
  MIC50: 0.25 µg/mL (≈ 0.835 µM)
  MIC90: 0.5 µg/mL (≈ 1.67 µM)
Klebsiella pneumoniae [14]
  MIC: 0.06 µg/mL (≈ 0.2 µM)
Klebsiella pneumoniae [15]
  MIC: 0.5 µg/mL (≈ 1.67 µM)
Proteus mirabilis [16]
  MIC: 0.5 µg/mL (≈ 1.67 µM)
Proteus mirabilis [17]
  MIC: 2 µg/mL (≈ 6.68 µM)
Proteus mirabilis [18]
  MIC: 1 µg/mL (≈ 3.34 µM)

## C[C@H]1COc2c(N3CCN(C)CC3)c(F)cc3c(=O)c(C(=O)O)cn1c23.C[C@H]1COc2c(N3CCN(C)CC3)c(F)cc3c(=O)c(C(=O)O)cn1c23.O [LEVOFLOXACIN]
Escherichia coli [1]
  MIC50: 16 µg/mL
  MIC90: > 16 µg/mL
Klebsiella pneumoniae [3]
  MIC50: 4 µg/mL
  MIC90: 16 µg/mL
Escherichia coli [4]
  MIC50: 16 µg/mL
  MIC90: > 16 µg/mL
Escherichia coli [5]
  MIC50: > 16 µg/mL
  MIC90: > 16 µg/mL
Escherichia coli [6]
  MIC50: 16 µg/mL
  MIC90: > 16 µg/mL
Klebsiella pneumoniae [7]
  MIC50: 2 µg/mL
  MIC90: > 16 µg/mL
Proteus mirabilis [8]
  MIC50: 8 µg/mL
  MIC90: > 16 µg/mL
Escherichia coli [9]
  MIC50: 16 µg/mL
  MIC90: > 16 µg/mL
Klebsiella pneumoniae [10]
  MIC50: 0.5 µg/mL
  MIC90: 16 µg/mL
Klebsiella pneumoniae [11]
  MIC: 0.12 µg/mL
Klebsiella pneumoniae [12]
  MIC50: 4 µg/mL
  MIC90: > 16 µg/mL
Klebsiella pneumoniae [13]
  MIC50: 0.5 µg/mL
  MIC90: > 16 µg/mL
Klebsiella pneumoniae [14]
  MIC: 2 µg/mL
Proteus mirabilis [16]
  MIC: 0.12 µg/mL
Proteus mirabilis [17]
  MIC: 2 µg/mL
Proteus mirabilis [18]
  MIC: 4 µg/mL

## CN(C)c1ccc(O)c2c1C[C@H]1C[C@H]3[C@H](N(C)C)C(O)=C(C(N)=O)C(=O)[C@@]3(O)C(O)=C1C2=O [MINOCYCLINE]
Escherichia coli [1]
  MIC50: 4 µg/mL (≈ 8.74 µM)
  MIC90: > 64 µg/mL
Escherichia coli [2]
  MIC: 1 µg/mL (≈ 2.19 µM)
Klebsiella pneumoniae [3]
  MIC50: 4 µg/mL (≈ 8.74 µM)
  MIC90: 16 µg/mL (≈ 35 µM)
Escherichia coli [4]
  MIC50: 4 µg/mL (≈ 8.74 µM)
  MIC90: 16 µg/mL (≈ 35 µM)
Escherichia coli [5]
  MIC50: 4 µg/mL (≈ 8.74 µM)
  MIC90: 32 µg/mL (≈ 69.9 µM)
Escherichia coli [6]
  MIC50: 4 µg/mL (≈ 8.74 µM)
  MIC90: 32 µg/mL (≈ 69.9 µM)
Klebsiella pneumoniae [7]
  MIC50: 4 µg/mL (≈ 8.74 µM)
  MIC90: 64 µg/mL (≈ 140 µM)
Proteus mirabilis [8]
  MIC50: 64 µg/mL (≈ 140 µM)
  MIC90: > 64 µg/mL
Escherichia coli [19]
  MIC: 2 µg/mL (≈ 4.37 µM)
Escherichia coli [9]
  MIC50: 4 µg/mL (≈ 8.74 µM)
  MIC90: 32 µg/mL (≈ 69.9 µM)
Klebsiella pneumoniae [10]
  MIC50: 4 µg/mL (≈ 8.74 µM)
  MIC90: 64 µg/mL (≈ 140 µM)
Klebsiella pneumoniae [11]
  MIC: 2 µg/mL (≈ 4.37 µM)
Klebsiella pneumoniae [12]
  MIC50: 4 µg/mL (≈ 8.74 µM)
  MIC90: 32 µg/mL (≈ 69.9 µM)
Klebsiella pneumoniae [13]
  MIC50: 8 µg/mL (≈ 17.5 µM)
  MIC90: 64 µg/mL (≈ 140 µM)
Klebsiella pneumoniae [14]
  MIC: 4 µg/mL (≈ 8.74 µM)
Klebsiella pneumoniae [15]
  MIC: 4 µg/mL (≈ 8.74 µM)
Proteus mirabilis [16]
  MIC: 16 µg/mL (≈ 35 µM)
Proteus mirabilis [17]
  MIC: 16 µg/mL (≈ 35 µM)
Proteus mirabilis [18]
  MIC: 16 µg/mL (≈ 35 µM)

## CN(C)c1cc(NC(=O)CNC(C)(C)C)c(O)c2c1C[C@H]1C[C@H]3[C@H](N(C)C)C(O)=C(C(N)=O)C(=O)[C@@]3(O)C(O)=C1C2=O [TIGECYCLINE]
Escherichia coli [1]
  MIC50: 0.25 µg/mL (≈ 0.427 µM)
  MIC90: 0.5 µg/mL (≈ 0.854 µM)
Escherichia coli [2]
  MIC: 0.25 µg/mL (≈ 0.427 µM)
Klebsiella pneumoniae [3]
  MIC50: 0.5 µg/mL (≈ 0.854 µM)
  MIC90: 1 µg/mL (≈ 1.71 µM)
Escherichia coli [4]
  MIC: 0.25 µg/mL (≈ 0.427 µM)
  MIC50: 0.25 µg/mL (≈ 0.427 µM)
  MIC90: 0.5 µg/mL (≈ 0.854 µM)
Escherichia coli [5]
  MIC50: 0.5 µg/mL (≈ 0.854 µM)
  MIC90: 0.5 µg/mL (≈ 0.854 µM)
Escherichia coli [6]
  MIC50: 0.25 µg/mL (≈ 0.427 µM)
  MIC90: 0.5 µg/mL (≈ 0.854 µM)
Klebsiella pneumoniae [7]
  MIC50: 0.5 µg/mL (≈ 0.854 µM)
  MIC90: 2 µg/mL (≈ 3.41 µM)
Proteus mirabilis [8]
  MIC50: 2 µg/mL (≈ 3.41 µM)
  MIC90: 16 µg/mL (≈ 27.3 µM)
Escherichia coli [19]
  MIC: 0.12 µg/mL (≈ 0.205 µM)
Escherichia coli [9]
  MIC50: 0.25 µg/mL (≈ 0.427 µM)
  MIC90: 0.5 µg/mL (≈ 0.854 µM)
Klebsiella pneumoniae [10]
  MIC50: 0.5 µg/mL (≈ 0.854 µM)
  MIC90: 1 µg/mL (≈ 1.71 µM)
Klebsiella pneumoniae [11]
  MIC: 0.5 µg/mL (≈ 0.854 µM)
Klebsiella pneumoniae [12]
  MIC50: 1 µg/mL (≈ 1.71 µM)
  MIC90: 2 µg/mL (≈ 3.41 µM)
Klebsiella pneumoniae [13]
  MIC50: 0.5 µg/mL (≈ 0.854 µM)
  MIC90: 2 µg/mL (≈ 3.41 µM)
Klebsiella pneumoniae [14]
  MIC: 0.5 µg/mL (≈ 0.854 µM)
Klebsiella pneumoniae [15]
  MIC: 0.5 µg/mL (≈ 0.854 µM)
Proteus mirabilis [16]
  MIC: 2 µg/mL (≈ 3.41 µM)
Proteus mirabilis [17]
  MIC: 0.5 µg/mL (≈ 0.854 µM)
Proteus mirabilis [18]
  MIC: 2 µg/mL (≈ 3.41 µM)

## NC[C@H]1O[C@H](O[C@H]2[C@H](O)[C@@H](O[C@H]3O[C@H](CO)[C@@H](O)[C@H](N)[C@H]3O)[C@H](N)C[C@@H]2N)[C@H](N)C[C@@H]1O [TOBRAMYCIN]
Escherichia coli [1]
  MIC50: 16 µg/mL (≈ 34.2 µM)
  MIC90: > 32 µg/mL
Escherichia coli [2]
  MIC: 1 µg/mL (≈ 2.14 µM)
Klebsiella pneumoniae [3]
  MIC50: 32 µg/mL (≈ 68.4 µM)
  MIC90: > 32 µg/mL
Escherichia coli [4]
  MIC50: 32 µg/mL (≈ 68.4 µM)
  MIC90: > 32 µg/mL
Escherichia coli [5]
  MIC50: 32 µg/mL (≈ 68.4 µM)
  MIC90: > 32 µg/mL
Escherichia coli [6]
  MIC50: 32 µg/mL (≈ 68.4 µM)
  MIC90: > 32 µg/mL
Klebsiella pneumoniae [7]
  MIC50: 32 µg/mL (≈ 68.4 µM)
  MIC90: > 32 µg/mL
Proteus mirabilis [8]
  MIC50: 8 µg/mL (≈ 17.1 µM)
  MIC90: > 32 µg/mL
Escherichia coli [19]
  MIC: 0.25 µg/mL (≈ 0.535 µM)
Escherichia coli [9]
  MIC50: 32 µg/mL (≈ 68.4 µM)
  MIC90: > 32 µg/mL
Klebsiella pneumoniae [10]
  MIC50: 16 µg/mL (≈ 34.2 µM)
  MIC90: > 32 µg/mL
Klebsiella pneumoniae [11]
  MIC: 0.5 µg/mL (≈ 1.07 µM)
Klebsiella pneumoniae [12]
  MIC50: 16 µg/mL (≈ 34.2 µM)
  MIC90: > 32 µg/mL
Klebsiella pneumoniae [13]
  MIC50: 32 µg/mL (≈ 68.4 µM)
  MIC90: > 32 µg/mL
Klebsiella pneumoniae [14]
  MIC: 0.25 µg/mL (≈ 0.535 µM)
Klebsiella pneumoniae [15]
  MIC: 16 µg/mL (≈ 34.2 µM)
Proteus mirabilis [16]
  MIC: 0.5 µg/mL (≈ 1.07 µM)
Proteus mirabilis [17]
  MIC: 4 µg/mL (≈ 8.56 µM)
Proteus mirabilis [18]
  MIC: 4 µg/mL (≈ 8.56 µM)
